MDM2 E3 inh = blocks human Mdm2 ubiquitin ligase activity; cell-based MDM2 ubiquitination luciferase reporter, 2 h; 0 = plate control, 100 = twice control, blank-subtracted; signal enhancement, % at 5 µM; actives 0.11% (n = 210,000); AID 1230;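 active = signal enhancement of 30% or more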;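 also: luminescence tracks abundance of the self-degrading MDM2-luciferase fusion protein; higher signal means inhibition of MDM2 E3 ligase activity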
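Timing – 2 h compound exposure at 37 °C · Assay system – mammalian cells stably expressing self-ubiquitinating, self-degrading MDM2 E3–luciferase fusion · Amount – 2000 cells seeded into each well · Measure – % luminescence enhancement versus blank-corrected plate control mean · Measured by – SteadyLite luminescence, 15 min reagent step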
S1P3 antagonist = blocks the human S1P3 receptor. CHO S1P3 NFAT-BLA reporter, FRET fluorescence, antagonist mode. inhibition, % at 4.98 µM. actives 0.27% (n = 170,000). AID 485;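 active = inhibition above the plate cutoff, the mean inhibition of test wells on that plate plus 3 SD, cut at about 28% in these data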;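 also: cells challenged with S1P at its EC80 of 0.8 µM; blue over green emission ratio from cleaved BLA substrate after 4 h stimulation; 0% = S1P-stimulated wells and 100% = unstimulated DMSO-only wells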
Target sequence (Q99500 whole entry, looked up): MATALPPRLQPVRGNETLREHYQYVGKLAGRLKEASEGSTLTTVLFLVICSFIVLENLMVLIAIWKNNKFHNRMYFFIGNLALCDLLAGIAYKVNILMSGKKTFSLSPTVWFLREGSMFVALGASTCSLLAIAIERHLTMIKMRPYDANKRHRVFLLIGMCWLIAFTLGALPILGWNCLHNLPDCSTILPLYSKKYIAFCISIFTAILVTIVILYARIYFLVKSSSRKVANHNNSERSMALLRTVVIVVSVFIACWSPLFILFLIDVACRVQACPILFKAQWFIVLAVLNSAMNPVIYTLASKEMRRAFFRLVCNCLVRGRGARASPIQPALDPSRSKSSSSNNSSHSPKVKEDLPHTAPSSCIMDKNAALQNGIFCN
S1P4 antagonist = antagonists of human S1P4 receptor. O95977. S1P4-expressing cells, antagonist mode, reporter read-out. inhibition, % at 4.98 µM. actives 0.26% (n = 220,000). AID 1510; in the data active = inhibition above about 29%;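 also: 0% = wells stimulated with agonist and 100% = vehicle wells without agonist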
S1P4 ag = human S1P4 receptor agonism; AID 1509; activation, % at 4.98 µM; actives 0.35% (n = 220,000); S1P4-expressing cell line, agonist reporter assay; O95977; in the data active = activation above about 11%;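 also: 0% = DMSO vehicle and 100% = reference agonist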
L major viab = reduces viability of Leishmania major promastigotes | resazurin fluorescence viability | inhibition, % at 10 µM | actives 9% (n = 200,000) | AID 1063; in the data active = inhibition above about 50%;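 also: promastigotes grown with compound for 44 hours at 28 °C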
* hit, by the source's call; . = not tested or not shown. The full list was thinned out, with hits kept by preference.

SMILES	MDM2 E3 inh	S1P3 antagonist	S1P4 antagonist	S1P4 ag	L major viab
O=C(NCC1CCCO1)c1ccc(CSCc2cccc(F)c2)o1 (stereo unspecified)	1	-1	4	-1	2
CCN1CCN(c2cc(C)c3cc(NC(=S)N4CCCC(C)C4)ccc3n2)CC1 (stereo unspecified)	-34	5	-14	2	96*
COc1cccc(NC(=S)N(CCCN2CCCC(C)C2)Cc2cccs2)c1 (stereo unspecified)	-10	-4	12	0	100*
CC(NCc1cc(Br)ccc1OCC(=O)NCc1ccccc1)c1ccccc1 (stereo unspecified)	-6	6	-9	0	98*
Cc1ccc(Cl)c(OCC(=O)Nc2ccc3c(c2)OCCO3)c1	-17	2	-1	2	-2
Cc1ccc(C)c(NC(=O)CSc2nc3ccc(N4C(=O)c5ccccc5C4=O)cc3s2)c1	-7	-16	-15	0	99*
CC(C)[C@H](Nc1ccc(S(=O)(=O)N2CCOCC2)cc1[N+](=O)[O-])C(=O)OCC(N)=O	-11	-6	-21	0	51*
CCNC(=S)N(Cc1cccs1)Cc1cc2cc(OCC)ccc2[nH]c1=O	-10	-1	-17	0	96*
CN(C)CCCN(C(=O)/C=C/c1cccs1)c1nc2c(F)cccc2s1	-12	16	-9	-3	97*
COc1ccc(CNC(=O)NC(C)(C)c2cccc(C(C)(C)NC(=O)NCc3ccc(OC)cc3)c2)cc1	-49	-13	-14	0	-4
COC(=O)[C@@]1(Cc2ccc(OC)cc2)[C@H]2c3cc(C(=O)N(C)C)n(CCc4ccc(OC)c(Br)c4)c3C[C@H]2CN1C(=O)c1ccccc1	.	15	-2	1	62*
O=C(NC(NC(=S)Nc1cccc(Cl)c1)C(Cl)(Cl)Cl)OCc1ccccc1 (stereo unspecified)	-11	.	-14	0	100*
CCOc1ccc(NC(=S)N(CCc2c(C)[nH]c3ccc(C)cc23)Cc2cccnc2)cc1	.	13	0	0	100*
O=C(CNc1ccccc1)c1ccc([N+](=O)[O-])cc1	-15	5	3	-1	0
COc1cc(/C=N/NC(N)=S)ccc1OCc1ccc(C)cc1	10	-11	-3	0	100*
C=C(C(=O)c1ccccc1)C(c1ccccc1)C(C)C(=O)c1ccccc1 (stereo unspecified)	-18	5	-8	-1	89*
Clc1ccc(SCCCCn2ccnc2)cc1	-18	22	-11	0	100*
Cn1cc(CN2CCCCC2CO)c(-c2ccc(Oc3ccccc3)cc2)n1 (stereo unspecified)	0	-3	-8	2	63*
COc1cc(CNCCSc2nnnn2C)cc(Br)c1OCc1ccc(F)cc1	-8	.	-12	-3	95*
CCCC(=O)NC(c1ccc(OC)cc1)c1ccc2cccnc2c1O (stereo unspecified)	7	-4	-14	2	100*
O=C(CC1C(=O)NCCN1Cc1ccccc1C(F)(F)F)NCCc1ccccn1 (stereo unspecified)	4	11	-13	2	-5
Cc1ccc(-n2c(SCC(=O)NCCN3C(=O)CSC3=O)nnc2-c2ccccc2)cc1	-51	-10	-23	0	62*
COc1cc(CNCC(C)C)c(Br)cc1OCC(=O)NCc1ccccc1	2	.	-12	-3	96*
CCOC(=O)N1CCN(c2cc(N3CCN(CC)CC3)c(F)cc2[N+](=O)[O-])CC1C (stereo unspecified)	-12	.	-15	-1	100*
CCOC(=O)C1CCN(C(=O)Nc2ccccc2Cl)CC1	0	6	-7	1	-8
SMILES	MDM2 E3 inh	S1P3 antagonist	S1P4 antagonist	S1P4 ag	L major viab
Cc1occc1C(=O)NNC(=O)c1ccc(Br)o1	-10	-11	-1	0	-10
Cc1ccc(SCCC(=O)N2CCCC2)cc1	-17	3	12	0	4
OCCNCCCCOc1ccc(F)cc1	5	.	-6	-1	63*
COc1ccccc1-c1cc(C(F)(F)F)nc(S(=O)(=O)CCCC(=O)N2CCOCC2)n1	27	-28	9	-3	100*
CC(C)(C)CC(C)(C)N=C1NS(=O)(=O)c2cc([N+](=O)[O-])ccc21	-10	-25	0	0	100*
O=c1oc2ccccc2c(NCc2ccccc2F)c1[N+](=O)[O-]	.	-6	-6	2	-2
CC1(C)C2CCC1(CS(=O)(=O)N1CCC(C(=O)O)CC1)C(=O)C2 (stereo unspecified)	-5	-1	1	0	.
CCCc1cc(=O)c2c(O)ccc(OC)c2o1	-6	5	-17	2	.
O=C(NCCc1ccncc1)Nc1ccccc1	-7	12	-24	0	-6
Cc1ccc(S(=O)(=O)N2CCC(C(=O)N3CCC[C@H]3C(=O)NCc3ccco3)CC2)cc1	-15	-8	-16	1	-8
O=C(COc1ccc(S(=O)(=O)NC2CCCCC2)cc1Cl)NCc1ccc2c(c1)OCO2	-16	.	5	-2	73*
Cc1onc(-c2ccccc2)c1CNS(=O)(=O)c1cccc(Br)c1	-6	3	-1	2	.
COc1cc(C(=O)Oc2cc(C)cc(C)c2)cc(OC)c1OC	11	.	2	1	-7
Cn1c(=O)c2c(nc(Sc3n[nH]c(N)n3)n2Cc2ccccc2Cl)n(C)c1=O	2	-64	-11	1	7
O=C(CSc1ccc(-c2cccs2)nn1)NCCc1ccccc1	15	-12	3	-1	-2
Cc1cc(C(=O)N/N=C/c2c[nH]c3ccccc23)cs1	-1	5	1	1	14
CCC(Oc1ccc2c(c1)C(=O)CC(C)(C)O2)C(=O)NCCN1CCCCCC1 (stereo unspecified)	.	-14	-1	1	0
Cc1cccn2c(=O)c(C=NCCO)c(NCc3ccco3)nc12	-3	.	0	0	14
Cc1c(C(=O)O)oc2c1/C(=N\O)CC(C)(C)C2	-3	1	-18	-1	-6
CCOC(=O)c1ccc(Nc2ncnc3ccc(C)cc23)cc1	-13	.	9	3	15
Cc1ccc(C)c(S(=O)(=O)Nc2ccccc2C(=O)Nc2ccccc2N2CCOCC2)c1	-28	.	-5	2	4
CC1(OC(=O)C2CCCC2)C(=O)C=C2C=C(c3ccsc3)N(C(CO)CO)C=C2C1=O (stereo unspecified)	12	.	.	.	.
COc1ccccc1N=C(C)C1=C(O)CC(c2ccccc2)CC1=O (stereo unspecified)	-8	10	13	0	53*
O=[N+]([O-])/C=C/c1cn(Cc2ccc(F)cc2)c2ccccc12	-17	.	-8	0	99*
NC(=O)c1ccc(N=Cc2ccc([N+](=O)[O-])s2)cc1	3	7	-9	2	100*
SMILES	MDM2 E3 inh	S1P3 antagonist	S1P4 antagonist	S1P4 ag	L major viab
COC(=O)C1=C(C)N(c2ccc(C)c(C)c2)/C(=C/c2ccc(O)cc2)C1=O	10	4	-14	0	99*
COc1ccc(C(=O)NCc2ccc(C(=O)NCC(OC)OC)cc2)cc1OC	7	-13	-12	0	-5
Cc1ccc(N2CCN(C3=NC(=O)/C(=C\c4cn[nH]c4-c4ccccc4)S3)CC2)cc1	-18	-16	-18	1	18
Cc1cccn2c(CN(C)CC3Cc4ccccc4O3)c(C(=O)N3CCCCC3)nc12 (stereo unspecified)	-14	-27	3	-1	13
O=C1NC(c2ccc3c(c2)OCO3)Nc2ccccc21 (stereo unspecified)	-4	7	-16	2	1
CCNC(=O)NC(=O)CN(C)c1ccccc1	-13	-7	-18	0	-5

Assay outcomes (PubChem BioAssay)
